Measurements: publication PMC7305479 (Russian Journal of Bioorganic Chemistry, 2020)

How the values were obtained:
MDCK cell culture = test: Cytotoxicity measurement; format: cell-based
Procedure, shortened: (§1)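 Test compound was diluted 2-fold in medium from 2000 µg/mL DMSO stocks and applied to washed monolayers for 24 h at 37°C, 5% CO2. Cells were PBS-washed, then given MTT ([…] in medium) for 1.5 h. The product was dissolved in 96% ethanol and OD read at 535 nm. CC50 was derived from the data by curve analysis.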

[1] = system: respiratory syncytial virus A2; test: Antiviral activity against respiratory syncytial virus in HEp-2 culture; format: cell-based, Human respiratory syncytial virus (RSV); conditions: for SI (selectivity index, CC50/EC50): RSV, HEp-2 cells
Procedure, shortened: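 HEp-2 monolayers infected with 10-fold dilutions (10–1–10–7) of RSV A2. Test compound was pre-applied 1 h in 3-fold dilutions, starting from the CC50-level concentration made from a 2000 µg/mL DMSO stock. It was re-added at double concentration with virus for 1 h, then washed out and re-applied for 6 days at 37°C, 5% CO2. Read-out was acetone-fixed cell-ELISA (TMB, OD 450 nm), with Reed–Muench titers.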

HEp-2 culture = test: Cytotoxicity measurement; format: cell-based; conditions: for CC50: MTT, 24 h
Procedure, shortened: as §1

[2] = system: parainfluenza type 3 strain v2932; test: microbe, parasite or virus in culture; format: cell-based, Human parainfluenza virus type 3 (PIV-3); conditions: for SI (selectivity index, CC50/EC50): PIV-3, HEp-2 cells
[3] = system: broad spectrum of enveloped viruses; conditions: cited from earlier work
[4] = system: influenza virus strain A/PR/8/34 (H1N1); test: organism not typed; format: cell-based, Influenza A virus (IVA); conditions: for SI (selectivity index, CC50/EC50): Influenza A virus, MDCK cells
Cytotoxicity measurement [5] = format: cell-based; conditions: dog, MDCK cells
Procedure, shortened: as §1

herpes simplex type 1 = conditions: cited from earlier work
tick-borne encephalitis = conditions: cited from earlier work
Cytotoxicity measurement [6] = format: cell-based; conditions: human, HEp-2 cells
Procedure, shortened: as §1

Solubility = format: physicochemical
[7] = human respiratory syncytial virus, HEp-2

SMILES	antiviral activity (in words) [3]	CC50 at 24 h (Cytotoxicity measurement [5])	SI (selectivity index, CC50/EC50) [1]	EC50 [1, 7]	CC50 at 24 h (Cytotoxicity measurement [6])	EC50 ([2]; Human respirovirus 3, HEp-2)	SI (selectivity index, CC50/EC50) [2]	SI (selectivity index, CC50/EC50) [4]	EC50 ([4]; MDCK)	other results
O=c1[nH]c(=O)n([C@@H]2O[C@H](CO)[C@@H](O)[C@@H]2O)cc1C#Cc1ccc2c3cccc4cccc(c5cccc1c52)c43 [aUY11 (II), 5-(perylen-3-ylethynyl)-arabino-uridine]	highly active									CC50 (MDCK cell culture; MDCK cell culture (IVA columns), MTT, 24 h): 894 ± 23 µM; EC50 ([1]; RSV A2 in HEp-2 cells): 2.3 ± 0.1 µM; CC50 (HEp-2 culture; HEp-2 culture (PIV-3 columns)): 998 ± 59 µM; CC50 (HEp-2 culture; HEp-2 culture (RSV columns)): 998 ± 59 µM; EC50 ([2]; PIV-3 strain v2932 in HEp-2 cells): 1.3 ± 0.3 µM; EC50 ([4]; Influenza A virus A/PR/8/34 (H1N1) in MDCK cells): 5.2 ± 0.4 µM
CC(C)(C)C(=O)OCn1c(=O)c(C#Cc2ccc3c4cccc5cccc(c6cccc2c63)c54)cn(CC(=O)O)c1=O [cm1pUY11 (III), 1-carboxymethyl-3-pivaloyloxymethyl-5-(perylen-3-ylethynyl)uracil]		34 ± 1.9 µM	24	1.9 ± 0.1 µM	45 ± 3.4 µM	4.3 ± 0.2 µM	10	68	0.5 ± 0.02 µM	cytotoxic properties (in words) (MDCK cell culture; MDCK cell culture, compared with the other three compounds): significantly more pronounced cytotoxic properties; antiviral activity (in words) (herpes simplex type 1): activity; antiviral activity (in words) (tick-borne encephalitis): activity; cytotoxic properties (in words) (HEp-2 culture; HEp-2 cell culture, compared with the other three compounds): significantly more pronounced cytotoxic properties
O=c1[nH]c(=O)n([C@H]2C[C@H](O)[C@@H](CO)O2)cc1C#Cc1ccc2c3cccc4cccc(c5cccc1c52)c43 [dUY11 (I), 5-(perylen-3-ylethynyl)-2′-deoxy-uridine]	highly active	492 ± 56 µM	330	1.8 ± 0.2 µM	598 ± 44 µM	2.2 ± 0.5 µM	270	180	2.7 ± 0.7 µM	
O=c1[nH]c(=O)n([C@@H]2O[C@H](CO)[C@@H](O)[C@H]2O)cc1C#Cc1ccc2c3cccc4cccc(c5cccc1c52)c43 [rUY11 (IV), 5-(Perylen-3-ylethynyl)uridine]		658 ± 34 µM	84	7.1 ± 0.2 µM	599 ± 23 µM	2.9 ± 0.4 µM	210	100	6.4 ± 1.2 µM	solubility in DMSO (Solubility; DMSO): fairly soluble; solubility in water (Solubility; water): only slightly soluble
